Screens: PubChem, several laboratories
Yeast growth inh: growth inhibitors of yeast BB579 in restrictive medium, primary screen, yeast lifespan-shortening project, S. cerevisiae | AID 804, 2007 | inhibition, % at 10 µM | OD615, 48 h | 140,000 tested, 0.51% active;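 active = inhibition above a set limit, 3 SD over the mean compound inhibition, cut at about 44% in these data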
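Detection: OD615 turbidity measurement; Material: Saccharomyces cerevisiae DeaD strain BB579, replicative lifespan model yeast; Timing: 48 h exposure, 30 °C; Doses: single 10 µM dose; Medium: CSMM-D restrictive synthetic medium containing dextrose (glucose); Controls: amphotericin B at 10 µg/mL as positive control.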
RAM inhibit: inhibitors of the yeast RAM network, primary screen, dse1pr::URA3 reporter, 5-FOA selection; S. cerevisiae dse1pr::URA3 reporter, 5-FOA growth OD615, 2 d; analog-sensitive cbk1-as2 kinase mutant strain; inhibition, % at 50 µM; 190,000 tested, 1.8% active; AID 868, 2007;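 active = inhibition above a set limit, 3 SD over mean compound inhibition, cut at about 8.4% in these data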;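 also: 0% = DMSO-only wells with no growth and 100% = 10 µM 1-NA-PP1 full growth; inhibition rescues growth on 5-FOA so higher OD means more RAM inhibition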
Efa HMGR inh: inhibitors of E. faecalis class II HMGR, primary screen, biochemical, Enterococcus faecalis; HMG-CoA reductase (Enterococcus faecalis, mvaE); purified E. faecalis HMGR, NADPH absorbance 340 nm kinetic; inhibition, % at 10 µM; 190,000 tested, 0.41% active;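 active = inhibition above a set limit, the median over all tested compounds plus 3 SD, cut at about 9.5% in these data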;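 also: enzyme runs in reverse so mevalonate oxidation gives rising NADPH absorbance; 0% = complete reaction with DMSO and 100% = background rate lacking mevalonate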
Yeast lifespan up: compounds extending yeast replicative lifespan, primary screen, S. cerevisiae, OD615; S. cerevisiae growth with nicotinamide; deaD strain in restrictive glucose medium; inhibition of the nicotinamide effect, % at 10 µM; 130,000 tested, 0.68% active; AID 775, 2007;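 active = inhibition above a set limit, placed 3 SD over the median of all compounds, cut at about 26% in these data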;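 also: 0% = nicotinamide-treated wells and 100% = cells grown without nicotinamide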
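Assay system: engineered S. cerevisiae DeaD replicative-lifespan strain, galactose-grown log-phase cells; Buffer or medium: CSMM-D glucose medium, restrictive; Probe or stimulus: nicotinamide 1.5 mM; Compound: single dose 10 µM compound, 0.25% DMSO; Schedule: 4 h preincubation then 48 h treatment at 30 °C; Technique: OD615 measurement.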
Insulin prom inh: inhibitors of insulin promoter-driven GFP, primary screen, imaging, TRM-6 cells, eGFP reporter, cell count; reporter expression induced with tamoxifen; inhibition, % at 2 µM; 130,000 tested, 0.9% active; AID 1273, 2008;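 active = inhibition above the mean plus 3 SD, with well images judged a real hit on visual review, cut at about 60% in these data, passing the limit was not always enough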
* marks the source's active call; other numbers are inactive results. Rows were chosen to be rich in hits. Some 3.7% of all compounds tested hit in one or more screens of this group.

What do the screens show for `Cc1ccc(S(=O)(=O)N(C)CCCC(=O)NC(C)(C)C)cc1`?
RAM inhibit: 0; Efa HMGR inh: 12*

Results for COc1ccc(-n2c3c(cc(C(=O)N4CCCCC4)c2=O)C(=O)CC(C)(C)C3)cc1 ?
Yeast growth inh: -28; RAM inhibit: 2; Efa HMGR inh: -4; Yeast lifespan up: -9; Insulin prom inh: 10

How did COc1ccc(NC(=O)CC2C(=O)N(C)C(=S)N2CCc2ccccc2)cc1 (stereo not given) do in these assays?
Yeast growth inh: -40; RAM inhibit: 1; Efa HMGR inh: 1; Yeast lifespan up: 6; Insulin prom inh: 7

Results for O=C(O)CCCCCCC1C(=O)NC(=O)N1CCC(O)C1CCCCC1 (stereo not given) ?
Yeast growth inh: -33; RAM inhibit: 0; Efa HMGR inh: 17*; Yeast lifespan up: 1; Insulin prom inh: -26

What do the screens show for `Cc1ccc(S(=O)(=O)N2CC=C(c3ccc(F)cc3)CC2)cc1`?
Yeast growth inh: -17; RAM inhibit: 8; Efa HMGR inh: 0; Yeast lifespan up: -1; Insulin prom inh: -10

What do the screens show for `O=C(O)c1cc(-c2ccc(/C=N/Nc3ccc(Cl)cc3)o2)ccc1Cl`?
Yeast growth inh: 95*; RAM inhibit: 4; Efa HMGR inh: -4; Yeast lifespan up: -19

Results for O=C(O)C1C2C=CC(O2)C1C(=O)NC1CCCc2ccccc21 (stereo not given) ?
Yeast growth inh: 77*; RAM inhibit: 0; Efa HMGR inh: 3; Yeast lifespan up: -12; Insulin prom inh: -55

How did O=C(Nc1ccc(N2CCCCC2)cc1)c1ccc2c(c1)OCCO2 do in these assays?
Yeast growth inh: -9; RAM inhibit: 2; Efa HMGR inh: 27*; Yeast lifespan up: -6; Insulin prom inh: 11

Results for Cc1occc1C(=O)Nc1nn[nH]n1 ?
Yeast growth inh: -27; RAM inhibit: 0; Efa HMGR inh: -1; Yeast lifespan up: 4; Insulin prom inh: 92*

How did CCN(CC)S(=O)(=O)c1ccc(Cl)c(NC(=O)COc2ccccc2[N+](=O)[O-])c1 do in these assays?
Yeast growth inh: -27; RAM inhibit: 8.8*; Efa HMGR inh: 0; Yeast lifespan up: 7; Insulin prom inh: 17

Results for CCOC(=O)N1CCN(CC(=O)Nc2c(C(=O)OC)[nH]c3ccccc23)CC1 ?
Yeast growth inh: -19; RAM inhibit: 2; Efa HMGR inh: -4; Yeast lifespan up: -10; Insulin prom inh: 6

What do the screens show for `CSCCC(NS(=O)(=O)c1ccc(Cl)cc1)C(=O)OCc1cccc(Cl)c1` (stereo not given)?
Yeast growth inh: -32; RAM inhibit: 8.5*; Efa HMGR inh: 0; Yeast lifespan up: 19; Insulin prom inh: -18

How did COC(=O)c1[nH]c2ccc(F)cc2c1NS(=O)(=O)c1ccc(F)c(C)c1 do in these assays?
Yeast growth inh: -66; RAM inhibit: 10*; Efa HMGR inh: -5; Yeast lifespan up: 7; Insulin prom inh: -7

What do the screens show for `CCn1c(COc2ccccc2C)nnc1SCC(=O)N1CCN(c2ccccc2)CC1`?
Yeast growth inh: -8; RAM inhibit: -2; Efa HMGR inh: 0; Yeast lifespan up: -16; Insulin prom inh: -75

What do the screens show for `c1ccc(-c2cccc(-c3ccccn3)n2)nc1`?
Yeast growth inh: 99*; RAM inhibit: -1; Efa HMGR inh: -2; Yeast lifespan up: -29

How did CN1C(=O)C(O)(c2nnc(-c3ccccc3)o2)c2ccccc21 (stereo not given) do in these assays?
RAM inhibit: 1; Efa HMGR inh: -1; Insulin prom inh: -21

How did O=C(O)/C(=C\c1ccc(Br)cc1)c1ccc(S(=O)(=O)N2CCCCC2)s1 do in these assays?
Yeast growth inh: -5; RAM inhibit: 3; Efa HMGR inh: -9; Yeast lifespan up: 0

Results for CCCCOc1ccc(NC(=S)Nc2cc(C)nc(SCCCC)n2)cc1 ?
Yeast growth inh: -29; RAM inhibit: 9.6*; Efa HMGR inh: -5; Yeast lifespan up: 20

How did O=C(COC(=O)c1ccccc1NS(=O)(=O)c1ccc(Cl)cc1)NCc1ccccc1 do in these assays?
Yeast growth inh: -47; RAM inhibit: 11*; Efa HMGR inh: -3; Yeast lifespan up: 8; Insulin prom inh: 7

What do the screens show for `COc1ccc(Cl)cc1NC(=O)Cn1c(NCCO)nc2ccccc21`?
RAM inhibit: -1; Efa HMGR inh: 5

What do the screens show for `O=C(Nc1ccc(Cl)cc1)N1CC=CCC1`?
Yeast growth inh: -29; RAM inhibit: 0; Efa HMGR inh: -4; Yeast lifespan up: -10; Insulin prom inh: 63*

Results for O=Nc1c2nc3ccccc3n(O)c-2c2ccccc12 ?
Yeast growth inh: 64*; RAM inhibit: 6; Efa HMGR inh: -6; Yeast lifespan up: -6

What do the screens show for `CN(C)/C=C/C(=O)c1ccc(C(F)(F)F)cc1F`?
RAM inhibit: 1; Efa HMGR inh: -2

How did COc1cc(CCC(=O)Nc2ccc(Br)c(C(F)(F)F)c2)cc(OC)c1OC do in these assays?
Yeast growth inh: -42; RAM inhibit: 6; Efa HMGR inh: -2; Yeast lifespan up: 0; Insulin prom inh: -47

Results for COc1ccccc1-c1cc(C(F)(F)F)nc(S(C)(=O)=O)n1 ?
Yeast growth inh: -1; RAM inhibit: 3; Efa HMGR inh: -4; Yeast lifespan up: 38; Insulin prom inh: 9

How did CC(=O)N1CCN(c2ccc(OC[C@H]3CO[C@](Cn4ccnc4)(c4ccc(Cl)cc4Cl)O3)cc2)CC1 do in these assays?
Yeast growth inh: 93*; RAM inhibit: 1; Efa HMGR inh: 3; Yeast lifespan up: -7; Insulin prom inh: 0

How did COc1ccccc1N1C(C)=CC(=C(C#N)c2nc3ccccc3s2)C=C1C do in these assays?
Yeast growth inh: -24; RAM inhibit: 8.5*; Efa HMGR inh: 3; Yeast lifespan up: 6

What do the screens show for `CC(/C=N/n1c(-c2ccco2)n[nH]c1=S)=C\c1ccco1`?
Yeast growth inh: -63; RAM inhibit: 2; Efa HMGR inh: 1; Yeast lifespan up: -6

Results for N#Cc1c(-c2ccccc2)nc(SCC(=O)Nc2ccccc2)[nH]c1=O ?
Yeast growth inh: -9; RAM inhibit: 8; Efa HMGR inh: -1; Yeast lifespan up: 7; Insulin prom inh: 53

How did O=C(CN1C(=O)NC2(CCc3ccccc3C2)C1=O)Nc1ccc(F)cc1 (stereo not given) do in these assays?
Yeast growth inh: -8; RAM inhibit: 3; Efa HMGR inh: 0; Yeast lifespan up: -3

Results for COc1ccc(C2C(Oc3ccccc3C)C(=O)N2Cc2ccc(F)cc2)cc1OC (stereo not given) ?
Yeast growth inh: -46; RAM inhibit: 8.9*; Efa HMGR inh: 0; Yeast lifespan up: 4; Insulin prom inh: -43

Results for Cc1nc2c(F)c(F)c(C(F)(F)F)c(F)c2[nH]1 ?
Yeast growth inh: 57*; RAM inhibit: 1; Efa HMGR inh: -6; Yeast lifespan up: -16; Insulin prom inh: 55
